Experimental findings from ChEMBL document CHEMBL4396883, “Discovery of CDK5 Inhibitors through Structure-Guided Approach” (ACS Med Chem Lett, 2019) are described below.

Active and inactive are the calls of the source. The rule behind the calls is not given here.

Assay [1] has as its target T1, Cyclin-dependent kinase 5/CDK5 activator 1 (Homo sapiens, UniProt Q00535+Q15078). Kind of assay: Inhibition of recombinant full length N-terminal GST tagged human CDK5/p25 expressed in baculovirus infected sf9 cells using histone H1 as substrate at 10 uM measured after 60 mins in presence of ATP by ADP-Glo kinase assay relative to control.
Assay [2] concerns the target CDK2/Cyclin A2 (Homo sapiens) (UniProt P24941+P20248). The assay can be described thus: Inhibition of recombinant full length N-terminal GST tagged human CDK2/CyclinA expressed in baculovirus infected sf9 cells using histone H1 as substrate at 10 uM measured after 30 mins in presence of ATP by ADP-Glo kinase assay relative to control. (In general: ADP-Glo turns the ADP formed in a reaction into a luminescent signal.)

The target in assay [3] is Cyclin-dependent kinase 5/CDK5 activator 1 (Homo sapiens, UniProt Q00535). Kind of assay: (§1) Inhibition of recombinant full length N-terminal GST tagged human CDK5/p25 expressed in baculovirus infected sf9 cells using histone H1 as substrate measured after 60 mins in presence of ATP by ADP-Glo kinase assay. The assay is classed as cell-based.
Sequence of Cyclin-dependent kinase 5/CDK5 activator 1 (Homo sapiens, UniProt Q00535) (Q00535 whole entry): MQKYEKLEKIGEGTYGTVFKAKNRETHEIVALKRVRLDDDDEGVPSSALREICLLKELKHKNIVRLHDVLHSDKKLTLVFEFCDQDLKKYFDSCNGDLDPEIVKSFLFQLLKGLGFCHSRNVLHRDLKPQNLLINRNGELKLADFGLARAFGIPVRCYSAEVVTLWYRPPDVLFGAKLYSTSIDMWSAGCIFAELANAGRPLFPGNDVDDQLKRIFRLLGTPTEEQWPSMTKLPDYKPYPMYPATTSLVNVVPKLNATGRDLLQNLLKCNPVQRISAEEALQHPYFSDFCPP
Sequence of Cyclin-dependent kinase 5/CDK5 activator 1 (Homo sapiens, UniProt Q00535) (Q15078 whole entry, further chain): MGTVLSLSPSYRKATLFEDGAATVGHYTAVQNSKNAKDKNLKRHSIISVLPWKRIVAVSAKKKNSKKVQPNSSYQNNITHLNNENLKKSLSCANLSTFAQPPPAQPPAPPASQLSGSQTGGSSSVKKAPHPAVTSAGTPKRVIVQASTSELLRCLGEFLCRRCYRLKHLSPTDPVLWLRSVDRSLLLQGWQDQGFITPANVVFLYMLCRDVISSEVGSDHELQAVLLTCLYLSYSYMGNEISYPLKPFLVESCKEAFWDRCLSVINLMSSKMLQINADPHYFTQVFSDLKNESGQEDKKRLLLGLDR
The test system of a further assay is MOLM-13. The assay can be described thus: Antiproliferative activity against human MOLM13 cells assessed as growth inhibition measured after 72 hrs by resazurin assay. It is filed as functional. The settings on record: MOLM-13, 72 h. An outline of the steps: (§2)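 Leukemia cells exposed to compound for 72 h; viability read by resazurin reduction. GI50 (concentration giving 50% inhibition of proliferation) reported as mean ± SD of three independent experiments.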
On the technique in general: The colour change of resazurin is a common sign of viable cells or microbes.

Another assay deals with MV4-11. Kind of assay: Antiproliferative activity against human MV4-11 cells assessed as growth inhibition measured after 72 hrs by resazurin assay. It is filed as functional. The conditions noted are these: MV4-11, 72 h. The method, boiled down:
as §2

Another assay addresses CDK2/Cyclin A2 (Homo sapiens, UniProt P24941). The assay can be described thus: Inhibition of recombinant full length N-terminal GST tagged human CDK2/CyclinA expressed in baculovirus infected sf9 cells using histone H1 as substrate measured after 30 mins in presence of ATP by ADP-Glo kinase assay. An outline of the steps:
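CDK2/cyclin A kinase inhibition; Ki values from the average of at least two experiments.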

The target in another assay is CDK7/Cyclin H/MNAT1 (Homo sapiens, UniProt P50613). The assay can be described thus: Inhibition of CDK7/cyclinH/MAT1 (unknown origin) using RBER-IRStide as substrate incubated for 120 mins in presence of ATP by ADP-Glo kinase assay. It is filed as protein-complex assay.
Sequence of CDK7/Cyclin H/MNAT1 (P51946 whole entry): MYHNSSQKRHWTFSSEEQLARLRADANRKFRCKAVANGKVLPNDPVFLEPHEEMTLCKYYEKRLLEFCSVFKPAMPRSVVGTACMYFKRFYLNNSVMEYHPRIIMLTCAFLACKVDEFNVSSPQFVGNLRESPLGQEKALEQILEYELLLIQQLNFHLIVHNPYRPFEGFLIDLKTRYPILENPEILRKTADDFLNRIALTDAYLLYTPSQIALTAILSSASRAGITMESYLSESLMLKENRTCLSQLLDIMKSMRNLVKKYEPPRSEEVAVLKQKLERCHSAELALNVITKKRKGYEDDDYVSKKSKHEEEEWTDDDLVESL
Sequence of CDK7/Cyclin H/MNAT1 (P50613 whole entry): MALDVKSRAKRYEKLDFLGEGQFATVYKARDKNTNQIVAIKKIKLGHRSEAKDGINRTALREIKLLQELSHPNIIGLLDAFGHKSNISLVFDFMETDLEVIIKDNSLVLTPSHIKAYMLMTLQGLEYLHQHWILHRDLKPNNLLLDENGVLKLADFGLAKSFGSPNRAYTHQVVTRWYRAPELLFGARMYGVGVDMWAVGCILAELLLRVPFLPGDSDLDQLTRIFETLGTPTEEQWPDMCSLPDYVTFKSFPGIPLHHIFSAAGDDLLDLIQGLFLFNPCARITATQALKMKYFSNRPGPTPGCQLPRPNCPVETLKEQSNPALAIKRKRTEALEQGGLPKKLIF
Sequence of CDK7/Cyclin H/MNAT1 (P51948 whole entry, further chain): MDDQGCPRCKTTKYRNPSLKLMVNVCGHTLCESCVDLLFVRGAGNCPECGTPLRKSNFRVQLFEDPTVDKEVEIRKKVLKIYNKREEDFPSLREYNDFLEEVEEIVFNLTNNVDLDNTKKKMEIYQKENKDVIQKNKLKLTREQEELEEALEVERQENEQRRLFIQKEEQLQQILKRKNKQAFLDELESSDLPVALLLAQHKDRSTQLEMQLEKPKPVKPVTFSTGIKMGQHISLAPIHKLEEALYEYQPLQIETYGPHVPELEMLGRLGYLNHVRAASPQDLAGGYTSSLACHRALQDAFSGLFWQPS
The target in assay [4] is Cyclin-dependent kinase 2/cyclin E1 (Homo sapiens, UniProt P24941). The assay can be described thus: Inhibition of CDK2/Cyclin E (unknown origin) incubated for 30 to 120 mins in presence of ATP by ADP-Glo kinase assay. The assay is classed as protein-complex assay.
Another assay concerns the target CDK6/cyclin D3 (Homo sapiens, UniProt Q00534). The assay can be described thus: Inhibition of human recombinant N-terminal GST-tagged CDK6 (M1-A326 residues) and His6 tagged Cyclin D3 (M1-L292 residues) expressed in sf9 cells using histone H1 (GGGPATPKKAKKL) as substrate incubated for 60 mins in presence of ATP by ADP-Glo kinase assay.
The target of a further assay is CDK9/cyclin T1 (Homo sapiens, UniProt P50750). The assay can be described thus: Inhibition of human recombinant full length N-terminal GST His6 fused CDK9 (M1 to F372 residues/ N-terminal His6 tagged Cyclin T1 (M1 to K726 residues) expressed in sf9 cells using RBER-IRStide as substrate incubated for 90 mins in presence of ATP by ADP-Glo kinase assay.
Sequence of CDK9/cyclin T1 (O60563 whole entry, the tested form may be a part): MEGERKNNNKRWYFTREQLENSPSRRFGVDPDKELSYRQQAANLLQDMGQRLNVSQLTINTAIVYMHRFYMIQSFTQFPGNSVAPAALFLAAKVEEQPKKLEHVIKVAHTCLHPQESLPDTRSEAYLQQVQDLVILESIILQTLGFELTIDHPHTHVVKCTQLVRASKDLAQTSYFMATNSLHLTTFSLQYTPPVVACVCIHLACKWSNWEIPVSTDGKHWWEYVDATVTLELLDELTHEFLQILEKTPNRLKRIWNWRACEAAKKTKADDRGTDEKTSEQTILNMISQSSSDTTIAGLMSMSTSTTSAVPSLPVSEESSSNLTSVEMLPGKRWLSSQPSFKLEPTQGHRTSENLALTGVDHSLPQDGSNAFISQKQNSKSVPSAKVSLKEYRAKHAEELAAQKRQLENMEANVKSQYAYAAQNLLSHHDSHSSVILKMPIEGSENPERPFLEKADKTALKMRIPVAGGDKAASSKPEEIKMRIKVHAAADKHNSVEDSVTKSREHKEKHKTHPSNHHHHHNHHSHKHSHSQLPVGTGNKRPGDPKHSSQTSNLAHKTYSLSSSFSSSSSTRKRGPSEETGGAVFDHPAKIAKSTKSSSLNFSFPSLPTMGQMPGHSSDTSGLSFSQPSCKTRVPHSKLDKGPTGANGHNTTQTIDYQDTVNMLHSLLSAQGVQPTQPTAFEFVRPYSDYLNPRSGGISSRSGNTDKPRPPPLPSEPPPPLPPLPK
Sequence of CDK9/cyclin T1 (P50750 whole entry, the tested form may be a part): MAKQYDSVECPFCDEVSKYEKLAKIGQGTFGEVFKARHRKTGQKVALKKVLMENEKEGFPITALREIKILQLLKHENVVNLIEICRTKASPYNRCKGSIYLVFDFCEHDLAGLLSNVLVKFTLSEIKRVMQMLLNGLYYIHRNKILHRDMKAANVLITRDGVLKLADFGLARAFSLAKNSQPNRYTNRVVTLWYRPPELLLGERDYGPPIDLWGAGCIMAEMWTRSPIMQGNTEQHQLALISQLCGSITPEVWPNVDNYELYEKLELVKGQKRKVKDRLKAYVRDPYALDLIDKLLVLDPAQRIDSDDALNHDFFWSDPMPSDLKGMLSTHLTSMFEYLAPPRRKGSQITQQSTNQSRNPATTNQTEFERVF
Assay [5] concerns the target Cyclin-dependent kinase 1/cyclin B1 (Homo sapiens, UniProt P06493). Kind of assay: Inhibition of CDK1/CyclinB1 (unknown origin) using histone H1 (GGGPATPKKAKKL) as substrate incubated for 80 mins in presence of ATP by ADP-Glo kinase assay. The assay is classed as protein-complex assay.
In assay [6] the target is Cyclin-dependent kinase 4/cyclin D1 (Homo sapiens, UniProt P11802). The assay can be described thus: Inhibition of human recombinant N-terminal GST-tagged CDK4 (S4-E303 residues)/Cyclin D1 (Q4-I295 residues) expressed in sf9 cells using RB-CTF as substrate incubated for 90 mins in presence of ATP by ADP-Glo kinase assay.
Sequence of Cyclin-dependent kinase 4/cyclin D1 (P11802 whole entry, the tested form may be a part): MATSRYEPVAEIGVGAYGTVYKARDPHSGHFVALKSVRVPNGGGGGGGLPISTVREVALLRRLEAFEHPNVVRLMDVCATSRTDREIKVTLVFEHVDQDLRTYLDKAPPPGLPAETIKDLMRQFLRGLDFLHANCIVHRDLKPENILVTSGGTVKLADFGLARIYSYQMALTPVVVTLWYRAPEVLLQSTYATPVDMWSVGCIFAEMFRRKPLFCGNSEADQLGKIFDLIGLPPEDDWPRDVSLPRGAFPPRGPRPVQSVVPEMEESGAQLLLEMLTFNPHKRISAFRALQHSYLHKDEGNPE
Sequence of Cyclin-dependent kinase 4/cyclin D1 (P24385 whole entry, further chain, the tested form may be a part): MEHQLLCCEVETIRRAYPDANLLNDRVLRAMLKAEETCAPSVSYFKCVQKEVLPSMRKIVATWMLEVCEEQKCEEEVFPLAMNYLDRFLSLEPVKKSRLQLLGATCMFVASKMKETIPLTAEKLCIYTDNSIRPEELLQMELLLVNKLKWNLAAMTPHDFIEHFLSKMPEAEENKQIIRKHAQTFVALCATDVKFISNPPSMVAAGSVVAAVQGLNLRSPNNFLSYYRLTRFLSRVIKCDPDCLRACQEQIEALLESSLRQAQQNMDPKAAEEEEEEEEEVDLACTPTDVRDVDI
The target of assay [7] is T1, Cyclin-dependent kinase 5/CDK5 activator 1. The assay is described as §1. It is filed as cell-based. The conditions noted are these: sf9.

Sequence of Cyclin-dependent kinase 1/cyclin B1 (P06493 whole entry, the tested form may be a part): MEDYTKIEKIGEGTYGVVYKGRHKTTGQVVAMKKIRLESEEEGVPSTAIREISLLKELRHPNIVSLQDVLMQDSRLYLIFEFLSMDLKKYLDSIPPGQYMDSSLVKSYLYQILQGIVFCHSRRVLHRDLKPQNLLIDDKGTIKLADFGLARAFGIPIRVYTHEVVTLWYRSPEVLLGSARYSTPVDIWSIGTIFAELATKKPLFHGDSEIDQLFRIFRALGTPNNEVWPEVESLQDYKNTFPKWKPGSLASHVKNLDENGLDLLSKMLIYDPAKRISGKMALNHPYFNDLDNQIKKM
Sequence of Cyclin-dependent kinase 1/cyclin B1 (P14635 whole entry, further chain, the tested form may be a part): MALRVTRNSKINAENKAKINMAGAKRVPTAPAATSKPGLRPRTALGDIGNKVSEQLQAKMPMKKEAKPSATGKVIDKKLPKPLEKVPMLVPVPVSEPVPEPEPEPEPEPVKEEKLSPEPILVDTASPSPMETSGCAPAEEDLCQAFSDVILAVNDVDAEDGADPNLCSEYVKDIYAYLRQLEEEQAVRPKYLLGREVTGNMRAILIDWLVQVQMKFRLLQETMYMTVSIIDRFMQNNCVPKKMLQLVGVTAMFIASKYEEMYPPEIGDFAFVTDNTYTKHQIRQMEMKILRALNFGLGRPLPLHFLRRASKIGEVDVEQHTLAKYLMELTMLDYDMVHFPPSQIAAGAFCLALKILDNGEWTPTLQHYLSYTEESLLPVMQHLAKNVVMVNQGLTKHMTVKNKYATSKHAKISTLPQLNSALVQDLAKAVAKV
Sequence of CDK6/cyclin D3 (P30281 whole entry, the tested form may be a part): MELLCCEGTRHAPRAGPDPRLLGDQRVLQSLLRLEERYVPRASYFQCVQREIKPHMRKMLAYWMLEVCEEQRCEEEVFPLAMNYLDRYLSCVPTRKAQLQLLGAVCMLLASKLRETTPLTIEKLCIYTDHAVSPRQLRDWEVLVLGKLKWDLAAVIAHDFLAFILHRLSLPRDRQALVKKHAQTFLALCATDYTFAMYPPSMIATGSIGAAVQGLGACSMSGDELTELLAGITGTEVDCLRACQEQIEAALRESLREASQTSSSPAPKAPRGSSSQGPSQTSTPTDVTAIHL
Sequence of CDK6/cyclin D3 (Q00534 whole entry, the tested form may be a part): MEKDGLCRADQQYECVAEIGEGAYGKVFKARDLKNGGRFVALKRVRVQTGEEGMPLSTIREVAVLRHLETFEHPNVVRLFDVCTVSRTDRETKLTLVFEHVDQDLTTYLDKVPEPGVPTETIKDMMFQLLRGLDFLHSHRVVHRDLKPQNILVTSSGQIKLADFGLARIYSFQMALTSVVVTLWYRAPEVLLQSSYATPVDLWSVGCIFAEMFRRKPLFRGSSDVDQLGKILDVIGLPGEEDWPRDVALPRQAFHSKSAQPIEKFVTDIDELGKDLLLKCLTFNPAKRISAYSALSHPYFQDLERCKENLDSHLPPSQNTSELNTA

As a reminder, the inhibition is the relative decrease from the control value, in per cent. As for `Cc1c(Nc2ncc3c(n2)CCCC3)cccc1NS(C)(=O)=O`, the inhibition in [1] is 63%.

For the molecule `FC(F)(F)c1ccccc1Nc1ncc2c(n1)CCCC2`, the inhibition was 8% in [2] and 10% in assay [1].

Usually IC50 stands for the midpoint of a concentration-inhibition curve. What is called Ki is a dissociation constant, usually derived from enzyme kinetics or from competition with a known ligand. For orientation: GI50 means the concentration that inhibits growth by half. As for `c1ccc(Nc2ncc3c(n2)CCCC3)cc1`, in [3], the IC50 is 1760 nM and the Ki amounted to 880 nM. In the assay with MOLM-13, the GI50 was determined as 5.63 µM. For the same molecule, the GI50 in the assay on MV4-11 was determined as 9.83 µM.

As to `COc1cc(Cl)ccc1Nc1ncc2c(n1)CCCC2`, in [2], the inhibition result is “inactive”. The inhibition in [1] is 45%.

For the molecule `CCc1cccc(Nc2ncc3c(n2)CCCC3)c1`, the Ki at CDK2/Cyclin A2 is over 5 µM; at CDK7/Cyclin H/MNAT1, over 5 µM; in [4] it was over 5 µM; in assay [3] it was 1230 nM; at CDK6/cyclin D3, over 5 µM; at CDK9/cyclin T1, over 5 µM. In addition, the Ki in assay [5] and in assay [6] was over 5 µM throughout. For the same molecule, the values for the inhibition in assay [2] and in [1] were 39% and 78%, respectively. Besides, in the assay with MV4-11, the GI50 amounted to 2.6 µM.

As to `COc1ccc(Nc2ncc3c(n2)CCCC3)c(OC)c1F`, the inhibition in [2] turned out to be 7%; in [1] it was 21%.

As for `COc1ccccc1Nc1ncc2c(n1)CCCC2`, the figures for the inhibition in assay [2] and in assay [1] were 2% and 22%, respectively.

With `Cc1ccccc1Nc1ncc2c(n1)CCCC2`, the Ki at CDK2/Cyclin A2 is 4.12 µM; at CDK7/Cyclin H/MNAT1, over 5 µM; in assay [4], over 5 µM; in assay [3] it was 990 nM; on CDK6/cyclin D3 it was over 5 µM; on CDK9/cyclin T1, over 5 µM. Further, the Ki in assay [5] and in assay [6] was over 5 µM throughout. Further, the values for the inhibition in assay [2] and in assay [1] were 54% and 82%, respectively. Moreover, in the assay on MV4-11, the GI50 was over 10 µM.

Take `COc1ccc(Nc2ncc3c(n2)CCCC3)cc1`: the inhibition is 3% in assay [2] and 1% in assay [1].

`CCOc1ccccc1Nc1ncc2c(n1)CCCC2`: the inhibition came out at 2% in assay [2] and 4% in assay [1].

As to `Cc1ccc(Nc2ncc3c(n2)CCCC3)cc1`, the Ki is 4.54 µM on CDK2/Cyclin A2; over 5 µM on CDK7/Cyclin H/MNAT1; over 5 µM in assay [4]; 1440 nM in [3]; over 5 µM on CDK6/cyclin D3; over 5 µM on CDK9/cyclin T1. Further, the Ki in assay [5] and in [6] was over 5 µM throughout. Moreover, the inhibition in assay [2] was 58%; in assay [1], 77%. The concentration for 50% growth inhibition (GI50) in the assay with MV4-11 is 6 µM.

In the case of `COc1ccc(Nc2ncc3c(n2)CCC3)cc1`, the Ki in assay [3] came out at 1720 nM. Besides, the GI50 in the assay with MOLM-13 was 1.1 µM; in the assay with MV4-11, 0.84 µM.

`O=[N+]([O-])c1cccc(Nc2ncc3c(n2)CCCC3)c1`: the Ki at CDK2/Cyclin A2 is 1.1 µM; at CDK7/Cyclin H/MNAT1 it was over 5 µM; in assay [4], over 5 µM; in assay [3] it was 1260 nM; on CDK6/cyclin D3, over 5 µM; at CDK9/cyclin T1 it was over 5 µM. In addition, the Ki in assay [5] and in assay [6] was over 5 µM throughout. In addition, the inhibition in assay [2] came to 87%; in [1], 83%. Further, the GI50 in the assay with MV4-11 is 3.5 µM.

Regarding `FC(F)(F)c1cccc(Nc2ncc3c(n2)CCCC3)c1`, the inhibition in assay [2] is 7%; in assay [1] it was 5%.

For `CC1(C)CC(=O)c2cnc(NC(=O)c3ccc(F)cc3)nc2C1`, the Ki entry in [7] is given as “Not Active”.

`FC(F)(F)Oc1ccccc1Nc1ncc2c(n1)CCCC2`: the inhibition entry in assay [2] is “inactive”. Moreover, the inhibition in assay [1] came out at 9%.

In the case of `COc1cccc(Nc2ncc3c(n2)CCCC3)c1`, the Ki at CDK2/Cyclin A2 was 1.11 µM; on CDK7/Cyclin H/MNAT1 it was over 5 µM; in assay [4], over 5 µM; in assay [3], 1010 nM; at CDK6/cyclin D3, over 5 µM; on CDK9/cyclin T1, over 5 µM. Moreover, the Ki in assay [5] and in [6] was over 5 µM each time. The inhibition was found to be 93% in assay [2] and 85% in assay [1]. For the same molecule, in the assay with MV4-11, the GI50 came to 2.28 µM.

`FC(F)(F)c1ccc(Nc2ncc3c(n2)CCCC3)cc1`: the figures for the inhibition in assay [2] and in assay [1] were 7% and 6%, respectively.

Consider `O=C(Nc1cccc(CN2CCCC2)c1)c1n[nH]c2ccccc12`, for which the Ki in assay [3] was 2030 nM. Further, the GI50 in the assay with MOLM-13 is 3.83 µM; with MV4-11, 8.62 µM.
